Key:
Assay type in all cases: functional
OVCAR-5 = assay: Growth inhibition of human OVCAR5 cells after 96 hrs by MTT assay; settings: OVCAR-5, 96 h
Summary of the method: (§1)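 Tested in the NCI 60-cell-line panel in five-dose format; GI50 and LC50 values reported for each cell line.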

OVCAR-8 = assay: Growth inhibition of human OVCAR8 cells at 100 nM after 96 hrs by MTT assay; parameters: scale not given: the % may be the effect or the level left
DU-145 [1] = assay: Growth inhibition of human DU145 cells at 10 nM after 96 hrs by MTT assay; parameters: scale not given: the % may be the effect or the level left
MCF7 = assay: Growth inhibition of human MCF7 cells at 10 nM after 96 hrs by MTT assay; parameters: scale not given: the % may be the effect or the level left
HT-29 = assay: Growth inhibition of human HT-29 cells at 10 nM after 96 hrs by MTT assay; parameters: scale not given: the % may be the effect or the level left
SK-MEL-5 = assay: Growth inhibition of human SK-MEL-5 cells after 96 hrs by MTT assay; settings: SK-MEL-5, 96 h; summary of the method: as §1
KM12 [2] = assay: Growth inhibition of human KM12 cells after 96 hrs by MTT assay; settings: KM12, 96 h
Summary of the method: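 Run in the NCI 60 human tumour cell line panel as a five-dose assay. GI50 and LC50 were reported for each cell line.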

OVCAR-3 = assay: Growth inhibition of human OVCAR-3 cells after 96 hrs by MTT assay; settings: OVCAR-3, 96 h; summary of the method: as §1
HOP-62 = assay: Growth inhibition of human HOP62 cells at 1 nM after 96 hrs by MTT assay; parameters: scale not given: the % may be the effect or the level left
HCT-15 = assay: Growth inhibition of human HCT15 cells at 100 nM after 96 hrs by MTT assay; parameters: scale not given: the % may be the effect or the level left
SW-620 = assay: Growth inhibition of human SW620 cells after 96 hrs by MTT assay; settings: SW-620, 96 h; summary of the method: as §1
COLO 205 = assay: Growth inhibition of human COLO205 cells at 10 uM after 96 hrs by MTT assay; parameters: scale not given: the % may be the effect or the level left
KM12 [3] = assay: Growth inhibition of human KM12 cells at 100 nM after 96 hrs by MTT assay; parameters: scale not given: the % may be the effect or the level left
UACC-257 = assay: Growth inhibition of human UACC257 cells at 10 uM after 96 hrs by MTT assay; parameters: scale not given: the % may be the effect or the level left
EKVX = assay: Growth inhibition of human EKVX cells at 10 uM after 96 hrs by MTT assay; parameters: scale not given: the % may be the effect or the level left
DU-145 [4] = assay: Growth inhibition of human DU145 cells at 1 nM after 96 hrs by MTT assay; parameters: scale not given: the % may be the effect or the level left
[5] = Growth inhibition of human RPMI8266 cells at 1 uM after 96 hrs by MTT assay; parameters: scale not given: the % may be the effect or the level left
U-251 = assay: Growth inhibition of human U251 cells at 100 nM after 96 hrs by MTT assay; parameters: scale not given: the % may be the effect or the level left
[6] = read-out: Log10LC50 (converted)
[7] = read-out: LC50 (the source's name)
[8] = read-out: Log10GI50 (converted)

C=C(C)[C@H]1CC=C(C)C2=CO[C@@H](c3ccccc3F)[C@@H]21
LC50 (50% lethal concentration) (OVCAR-5; [6]): 72.4 µM
TGI (OVCAR-5; read-out: Log10TGI (converted)): 41.7 µM
TGI (OVCAR-5; read-out: TGI): 41.3 µM
Activity (OVCAR-8): 93%
Activity (DU-145 [1]): 84%
Activity (MCF7): 103%
Activity (HT-29): 92%
GI50 (SK-MEL-5; read-out: GI50): 2.48 µM
CC50 (SK-MEL-5; [7]): 38.6 µM
GI50 (SK-MEL-5; [8]): 2.51 µM
CC50 (SK-MEL-5; [6]): 38.9 µM
TGI (SK-MEL-5; read-out: Log10TGI (converted)): 14.8 µM
TGI (SK-MEL-5; read-out: TGI): 14.9 µM
GI50 (KM12 [2]; read-out: GI50): 4.02 µM
LC50 (KM12 [2]; read-out: LC50): 40.4 µM
GI50 (KM12 [2]; [8]): 3.98 µM
LC50 (KM12 [2]; [6]): 40.7 µM
TGI (KM12 [2]; read-out: Log10TGI (converted)): 15.8 µM
TGI (KM12 [2]; read-out: TGI): 15.7 µM
GI50 (OVCAR-3; read-out: GI50): 3.24 µM
CC50 (OVCAR-3; [7]): 36.5 µM
GI50 (OVCAR-3; [8]): 3.24 µM
CC50 (OVCAR-3; [6]): 36.3 µM
TGI (OVCAR-3; read-out: Log10TGI (converted)): 12.9 µM
TGI (OVCAR-3; read-out: TGI): 12.8 µM
Activity (HOP-62): 95%
Activity (HCT-15): 84%
GI50 (SW-620; read-out: GI50): 4.49 µM
CC50 (SW-620; [7]): 43.4 µM
GI50 (SW-620; [8]): 4.47 µM
CC50 (SW-620; [6]): 43.7 µM
TGI (SW-620; read-out: Log10TGI (converted)): 15.8 µM
TGI (SW-620; read-out: TGI): 15.9 µM
Activity (COLO 205): 101.29%
Activity (KM12 [3]): 90%
Activity (UACC-257): 76.82%
Activity (EKVX): 102.28%
Activity (DU-145 [4]): 88%
Activity [5]: -52%
Activity (U-251): 80%
